Source: paper PMC6800648 (Cell chemical biology, 2019)
Square brackets hold non-standard residues; d marks the D form. Peptide text beside a SMILES is read from it. * marks the point of attachment. Benzoyl(4-tBu) = CC(C)(C)c1ccc(C(=O)*)cc1; Lys(Et2) = CCN(CC)CCCC[C@H](N)C(=O)O

What was measured:
CBX7 chromodomain [1] = molecular target: T1, CBX7 chromodomain (Homo sapiens, UniProt O95931); test: Fluorescence polarization; assay type: biochemical
T1 sequence (O95931 1-62): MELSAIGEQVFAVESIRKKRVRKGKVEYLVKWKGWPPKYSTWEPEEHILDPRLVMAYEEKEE
How it was run: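 Buffer: 25 mM Tris-HCl pH 7.4, 100 mM NaCl, 0.05% Tween-20, 2 mM DTT; 100 nM FAM-dsDNA or FAM-ANRIL-RNA; 0.2% DMSO; 30 min at RT. Compound titration: eight-point three-fold series from 100 µM with 30 µM CBX7 chromodomain. Ratio mode: CBX7 and test compound co-diluted at fixed 3:1 from 300 µM/100 µM. Polarisation normalised to a no-protein control; α fitted by the Stockton-Ehlert allosteric model.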

mESCs = test: CellTiter-Glo viability assay in mESCs; assay type: cell-based, mouse; conditions: 48 hr
How it was run: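 Mouse ES cells, 5,000 per well, exposed in technical triplicate for 48 hr at 37°C to a ten-point three-fold dilution series prepared from 50 mM DMSO stocks (0.2% DMSO final). Media-only wells served as negative controls. After equilibrating at room temperature, CellTiter-Glo was added, with 2 min shaking and 10 min settling, then luminescence read.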

CBX7 and RING1B = molecular target: T2, CBX7 and RING1B (Mus musculus, UniProt Q8VDS3); test: ChIP-qPCR / ChIP-seq in mESCs; assay type: cell-based; conditions: 4 hours, 20 μM
T2 sequence (Q8VDS3 1-158): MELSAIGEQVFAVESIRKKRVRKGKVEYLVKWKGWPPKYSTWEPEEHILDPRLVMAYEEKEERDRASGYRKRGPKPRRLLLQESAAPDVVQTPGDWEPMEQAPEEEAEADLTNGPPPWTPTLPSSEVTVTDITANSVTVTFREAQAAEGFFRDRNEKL
T2 sequence (Q9CQJ4 2-336 partner limits assumed): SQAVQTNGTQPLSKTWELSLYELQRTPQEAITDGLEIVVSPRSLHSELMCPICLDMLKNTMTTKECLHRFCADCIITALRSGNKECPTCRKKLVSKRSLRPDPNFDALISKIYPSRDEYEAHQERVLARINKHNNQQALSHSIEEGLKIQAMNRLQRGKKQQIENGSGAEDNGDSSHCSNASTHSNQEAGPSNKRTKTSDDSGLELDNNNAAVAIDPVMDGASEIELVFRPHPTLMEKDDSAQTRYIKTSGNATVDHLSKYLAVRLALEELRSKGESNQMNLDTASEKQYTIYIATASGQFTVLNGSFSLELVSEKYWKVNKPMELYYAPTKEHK

CBX7 = molecular target: T3, CBX7 (Mus musculus, UniProt Q8VDS3); test: Polycomb in-vivo Assay; assay type: cell-based
T3 sequence (Q8VDS3 2-69 limits assumed): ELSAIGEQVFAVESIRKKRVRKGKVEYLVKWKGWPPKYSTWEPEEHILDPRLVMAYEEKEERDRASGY

Polycomb target genes = test: RT-qPCR mRNA expression in HEK293 cells; assay type: cell-based, human; conditions: HEK293, 6 μM and 20 μM, 2 days
How it was run: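 HEK293 cells were treated with test compounds at 6 µM and 20 µM for 2 days. RNA was reverse-transcribed and Polycomb target transcripts were quantified by qPCR with ~100–150 bp amplicons.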

CBX7 chromodomain [2] = molecular target: T1, CBX7 chromodomain; test: Electrophoretic mobility shift assay; assay type: biochemical
How it was run: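 Buffer: 25 mM Tris-HCl pH 7.4, 100 mM NaCl, 0.05% Tween-20, 2 mM DTT. Compound runs used 150 µM CBX7 with 100 nM FAM-DNA probe and 50 µM test compound (0.3% DMSO); protein-only runs used a three-fold CBX7 series. Binding 20 min on ice. Native 10% Tris-glycine gel at 100 V, 4°C, 90 min in the dark. FAM fluorescence imaged, then Coomassie-stained.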

CBX7 chromodomain [3] = conditions: ref Stuckey et al., 2016a, 2016b; cited from earlier work

- enhancement in CBX7 affinity for FAM-dsDNA (CBX7 chromodomain [1]; 1:3 ratio of compound to protein titration): negligible enhancement
- allosteric modulator class of oligonucleotide binding (CBX7 chromodomain [1]; FP data fit to the Stockton/Ehlert allosteric binding model): silent allosteric modulator (SAM)
- α (factor of enhancement of CBX7 affinity for the DNA probe) (CBX7 chromodomain [1]; Stockton/Ehlert allosteric binding model, 1:3 compound to CBX7, 100 nM FAM-dsDNA): 1.5
- CBX7 and RING1B binding at PRC1 target TSSs (CBX7 and RING1B): more limited impact
- EC50 (CBX7): 41.7 ± 2.24 µM
- binding to CBX7 by Coomassie stain (higher molecular weight band shifts) (CBX7 chromodomain [2]; EMSA gel): showed binding to CBX7
- effect on FAM-dsDNA binding to CBX7 (CBX7 chromodomain [2]; EMSA, 150 mM CBX7 and 100 nM FAM-dsDNA probe, 1:3 ratio of compound to CBX7): did not have any effect
SMILES: CCN(CC)CCCC[C@H](NC(=O)[C@H](CC(C)C)NC(=O)[C@H](C)NC(=O)[C@H](Cc1ccccc1)NC(=O)c1ccc(C(C)(C)C)cc1)C(=O)N[C@@H](CO)C(=O)OC [UNC3866, methyl N^2-(4-(tert-butyl)benzoyl)-L-phenylalanyl-L-alanyl-L-leucyl-N^6,N^6-diethyl-L-lysyl-L-serinate] ({Benzoyl(4-tBu)}-FAL[Lys(Et2)]S-OMe)
- mESC viability upon compound treatment (mESCs): non-toxic
- effect on transcription of Polycomb target genes (Polycomb target genes): either no or a mild effect
- fold more potent than fragments of the endogenous H3K27me3 peptide (CBX7 chromodomain [3]): > 100 fold
